# An excerpt weighted towards active compounds, which were near 2.6% of everything screened.
# DENV2 CPE rescue – DENV2-induced cell death inhibition; DENV2-infected cells, cytopathic effect rescue, plate reader; CPE inhibition, % at 9.99 µM; actives 1.7% (n = 350,000); AID 651640; in the data active = CPE inhibition above about 20%, passing the limit was not always enough; inconclusive = no clear call, values can overlap the other calls; tested in BHK-21 cells;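 also: 0% = median of neutral control wells and 100% = median of positive control wells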
# GSIS activator – GLuc luminescence reporter in INS-1E cells, primary screen for activators of glucose-dependent secretion of insulin | activation, % at 16.6 µM | INS-1E GLuc reporter insulin secretion, 2-3 h | actives 0.61% (n = 370,000);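 active = lowest replicate activation of at least 40%, so every replicate reaches that level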;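 also: 0% = median of neutral control wells and 100% = median of IBMX positive control wells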
# E-sel inducer – E-selectin induction on HUVECs. activation, % at 7.58 µM. P16581. actives 0.37% (n = 260,000). HUVEC E-selectin immunofluorescence imaging; normalized: neutral wells 0, TNF-alpha wells 100;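 active = mean E-selectin-positive cell signal at least 10% of the positive control, reached in at least 60% of replicates, without over 20% cell loss; inconclusive = no rule given, readout overlaps actives, possibly toxicity-flagged; inactive = the rest, including those meeting only one limit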
#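 System: HUVEC / Compound: single concentration / Signal: immunofluorescence imaging / Read-out: percent E-selectin-positive cells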
# F508del corr – CFTR F508del correction in bronchial cells. actives 0.36% (n = 350,000). CFBE cells, YFP halide quenching; stimulated with forskolin plus potentiator P3; % fluorescence drop versus neutral controls. activity (quench increase), % at 7.58 µM;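 active = mean added fluorescence quench of at least 8% versus neutral control, with both replicates also reaching 8%; inconclusive = only one of the mean or replicate conditions met; inactive = mean below 8% and not both replicates reaching 8%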;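 also: cells transiently co-express mutant CFTR-F508del with the halide-sensitive YFP; corrector assay measuring rescue of mutant channel to the surface after 24 h compound exposure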
# miR122 inh – miR-122 inhibition in Huh7 cells. Huh7 miR-122 Renilla luciferase sensor, 48 h; neutral wells = 0, positive control = 100. activation (reporter increase), % at 12.5 µM. actives 0.3% (n = 340,000). AID 602342;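 active = mean replicate activation score at least 90 and every replicate individually at or above 90; inconclusive = only one of the two criteria met; inactive = neither criterion met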;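 also: higher luciferase means less miR-122 activity so hits act as miR-122 inhibitors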
# ERAP1 HTS inh – inhibitors of human ERAP1 aminopeptidase; actives 0.15% (n = 340,000); AID 652197; Q9NZ08; recombinant ERAP1, Leu-AMC fluorescence, 60 min; inhibition, % at 10.7 µM;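 active = mean replicate inhibition of at least 30%, or all replicates individually reaching that 30% level; inactive = mean below 30% and not every replicate reaching it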;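 also: 0% = neutral control wells and 100% = L-leucinethiol positive control wells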
# Target sequence (Q9NZ08 whole entry, looked up): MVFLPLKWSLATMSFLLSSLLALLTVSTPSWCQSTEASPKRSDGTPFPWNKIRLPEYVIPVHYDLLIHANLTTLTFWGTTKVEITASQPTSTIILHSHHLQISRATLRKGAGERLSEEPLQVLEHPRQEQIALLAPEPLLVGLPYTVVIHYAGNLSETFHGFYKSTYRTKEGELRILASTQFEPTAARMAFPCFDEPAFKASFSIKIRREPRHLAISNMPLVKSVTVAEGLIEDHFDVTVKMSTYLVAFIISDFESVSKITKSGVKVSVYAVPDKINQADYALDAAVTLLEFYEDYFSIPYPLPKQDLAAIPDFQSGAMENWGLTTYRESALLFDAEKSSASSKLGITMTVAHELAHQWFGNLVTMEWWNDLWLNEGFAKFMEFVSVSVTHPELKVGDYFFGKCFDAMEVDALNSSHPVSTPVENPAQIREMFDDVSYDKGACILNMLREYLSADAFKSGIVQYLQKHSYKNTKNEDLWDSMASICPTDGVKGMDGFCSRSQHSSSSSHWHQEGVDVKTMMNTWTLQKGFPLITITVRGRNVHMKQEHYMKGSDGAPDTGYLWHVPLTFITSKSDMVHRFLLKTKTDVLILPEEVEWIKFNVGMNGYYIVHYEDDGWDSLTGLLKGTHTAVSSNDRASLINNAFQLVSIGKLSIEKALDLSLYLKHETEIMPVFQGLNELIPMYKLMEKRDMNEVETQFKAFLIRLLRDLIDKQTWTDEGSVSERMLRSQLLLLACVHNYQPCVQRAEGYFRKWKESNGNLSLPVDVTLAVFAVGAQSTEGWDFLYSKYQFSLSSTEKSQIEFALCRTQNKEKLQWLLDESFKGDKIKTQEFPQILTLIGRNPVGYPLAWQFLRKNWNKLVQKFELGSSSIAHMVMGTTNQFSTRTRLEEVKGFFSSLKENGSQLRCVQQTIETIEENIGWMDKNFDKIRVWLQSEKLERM
# Active calls of the source: *; ? = inconclusive; . = no result shown; ! = repeats disagree; [ ] = remark or other dose.
SMILES,DENV2 CPE rescue,GSIS activator,E-sel inducer,F508del corr,miR122 inh,ERAP1 HTS inh
Cc1ccc(-c2[nH]ncc2/C=N/n2c(COc3ccccc3C)nc3ccccc3c2=O)cc1,.,197.1*,0.0,.,-4.0,.
COc1ccc(C(C(=O)NC2CCCC2)N2CCc3ccccc32)cc1 (stereo not drawn),57.0*,-7.7,0.7,2.1,1.9,-4.2
COc1ccc(OCC(=O)Nc2cccc(NC(=O)c3ccco3)c2)cc1,1.3,0.2,.,1.9,-5.6,0.3
COc1ccc(C[C@@H]2CCc3cnnn3COC[C@H](C)NC2=O)cc1,.,6.9,.,.,.,.
COc1ccc(CN(C)C[C@@H]2Oc3ccc(NC(=O)Cc4cn(C)c5ccccc45)cc3CC(=O)N([C@H](C)CO)C[C@@H]2C)cc1,-2.4,-18.0,0.7,3.5,-16.1[16.7 µM],2.2
COC(=O)C(Cc1csc2ccc(Cl)cc12)NC(=O)c1ccc(Cl)cc1 (stereo not drawn),96.0*,12.9,0.2,0.3,.,3.0
NC(=O)c1cc2cc(Cl)ccc2o/c1=N/NC(=O)c1cccs1,3.9,42.7*,-0.1,0.4,-2.4,.
CNC[C@@H]1OCCCC[C@H](C)Oc2ccc(NS(=O)(=O)c3ccc(C)cc3)cc2C(=O)N([C@@H](C)CO)C[C@H]1C,-3.2,-2.8,-0.1,-1.9,5.0[16.7 µM],-2.5
CCC(=O)N1CC(=O)N2[C@H](CO)[C@@H](c3ccc(-c4ccccc4F)cc3)[C@@H]2C1,0.6,3.4,1.2,4.1,.,.
COc1ccc2nc3ccccc3nc2c1NC(=O)c1ccc(Cl)cc1Cl,.,86.6*,0.0,.,-5.9,.
CCC(=O)N1[C@H](CO)[C@H]2c3ccccc3N(S(=O)(=O)c3ccccc3)C[C@H]21,?,13.8,1.7,2.9,25.0[16.7 µM],-0.3
O=C(Nc1ccccc1)c1nc[nH]c1C(=O)Nc1ccccc1F,-11.0,9.8,.,9.5*,-0.1,-3.1
C[C@@H]1CN([C@@H](C)CO)C(=O)c2cc(NC(=O)Nc3ccc(C(F)(F)F)cc3)ccc2O[C@@H]1CN(C)Cc1ccc(Oc2ccccc2)cc1,14.3,-9.2,100.4*,6.7,11.0[16.7 µM],-3.4
C=CCOC(=O)C1=C[C@@H](C2CCCCC2)C[C@@H](OCc2ccc(CO)cc2)O1,48.3*,.,-0.1,2.6,.,-3.2
CC[C@]12c3[nH]c4cc(-c5ccco5)ccc4c3CCN1C(=O)[C@@H](CC(=O)NC(C)(C)C)C[C@@H]2C(=O)N1CCN(C(=O)C2CC2)CC1,43.3*,0.1,0.0,-0.1,-4.6,-7.2
COc1ccc(CNC(=O)COC(=O)c2cc(C)nc3ccccc23)cc1,?,45.8*,0.2,7.5,-2.4,3.7
c1ccc2c(c1)N1CCCN=C1N2CCN1CCCCC1,9.6,-0.2,-0.2,8.9*,.,-0.5
COc1ccc(CN(C)C[C@@H]2OCCCC[C@H](C)Oc3ccc(NC(=O)Cc4ccccc4)cc3C(=O)N([C@@H](C)CO)C[C@H]2C)cc1,26.5*,-27.0,-0.2,-1.1,-14.3[16.7 µM],.
COc1ccc(Nc2nc(-c3sc(C)nc3C)cs2)cc1,-3.6,-1.7,.,9.1*,13.8,-6.9
Cc1ccc(S(=O)(=O)Nc2cccc3cccnc23)c([N+](=O)[O-])c1,-11.3,6.4,.,2.6,99.6*,0.7
COc1ccc(/C=C/c2nnc(NC(=O)CSc3ccc(C)cc3)s2)cc1,1.9,14.6,0.2,1.0,4.2,4.6
C[C@H](CO)N1C[C@H](C)[C@H](CN(C)S(=O)(=O)c2ccc(F)cc2)OCCCC[C@H](C)Oc2ccc(NS(=O)(=O)c3cccs3)cc2C1=O,-12.6,-0.6,0.3,0.2,-0.8[16.7 µM],1.2
O=C(C1CCC1)N1CC2(C1)[C@@H](c1ccccc1)[C@@H](CO)N2C(=O)c1cccnc1,0.4,4.2,0.1,1.0,.,2.8
CCc1cccc(NS(=O)(=O)c2ccc3c(c2)n(C)c(=O)n3C)c1,-0.4,-43.8,0.1,-5.0,116.8*,2.5
O=C(NC[C@H]1CC[C@@H]2[C@@H](CN2C(=O)CN2CCOCC2)O1)NC1CCCCC1,-5.4,.,.,-0.8,.,0.3
SMILES,DENV2 CPE rescue,GSIS activator,E-sel inducer,F508del corr,miR122 inh,ERAP1 HTS inh
CN(C)C(=O)c1cccc(-c2ccc([C@@H]3[C@@H](CO)N(C(=O)C4CCC4)[C@H]3C#N)cc2)c1,-11.6,3.3,-0.4,-4.3,.,0.6
C[C@@H]1CCCCO[C@H](CN(C)C(=O)NC2CCCCC2)[C@H](C)CN([C@H](C)CO)C(=O)c2cc(NC(=O)Cc3ccccc3)ccc2O1,.,-31.4,-0.3,.,.,.
COc1ccc2c3c(n(C)c2c1)[C@H](CO)N(C(=O)C1CCCCC1)CC31CCN(C(=O)c2ccncc2)CC1,6.9,4.0,-0.1,2.8,.,-2.3
C=CC[C@H](CC(=O)N(CCO)Cc1ccccc1)C(=O)N[C@H](COC(=O)[C@@H](CC=C)CC(=O)OC(C)(C)C)Cc1c[nH]c2ccccc12,14.0,-31.2,-0.2,1.1,9.3,.
Cc1cccn2c(=O)c3cc(C(=O)NCc4ccccc4)c(=N)n(CCCN4CCOCC4)c3nc12,-2.6,18.0,.,-2.0,-2.6,-53.7
NS(=O)(=O)c1ccc(CNc2ccc3ccccc3n2)cc1,7.6,1.2,0.0,8.7*,0.7,-5.3
CCOC(=O)c1c(S(=O)(=O)NCc2cccs2)c(C)n(C)c1C,0.9,6.8,.,5.2,20.5,-3.6
C[C@@H]1CN([C@@H](C)CO)C(=O)c2c(c3ccccc3n2C)-c2ccccc2CO[C@@H]1CN(C)S(=O)(=O)c1ccc(Cl)cc1,-14.4,-12.8,-0.6,-1.4,.,-4.9
CCCC#Cc1ccc2c(c1)O[C@H](CN(C)C(C)=O)[C@H](C)CN([C@@H](C)CO)S2(=O)=O,-4.5,6.6,123.2*,1.3,-20.0[16.7 µM],-1.8
Cc1ccccc1N1C(=O)Cc2ccccc2C1=O,-2.8,6.2,.,0.9,0.7,3.9
Cc1cc(-c2ccc(Br)cc2)n2nc(C)cc2n1,-3.0,42.6*,-0.1,3.7,3.5,0.4
COCCNC(=S)N1CCN(S(=O)(=O)c2ccc(Cl)s2)CC1,44.7*,-1.5,.,-1.2,-0.5,2.6
CCS(=O)(=O)N1CC2(C1)[C@H](c1ccccc1)[C@@H](CO)N2C(=O)C1CCCC1,-0.8,-7.1,-0.1,-0.7,.,-0.3
CC(C)Sc1nc2c(c(=O)[nH]c(=O)n2C)n1Cc1ccc(Cl)cc1,.,77.0*,.,.,-5.2,.
O=C(NCC[C@@H]1CC[C@@H](NS(=O)(=O)c2ccc(Cl)cc2)[C@@H](CO)O1)Nc1ccc(F)cc1,33.3*,-12.1,-0.6,-0.8,.,0.3

# Screening data: PubChem BioAssay, Broad Institute
